The values that follow come from ChEMBL document CHEMBL1255240, “The mitochondrion is a site of trypanocidal action of the aromatic diamidine DB75 in bloodstream forms of Trypanosoma brucei” (Antimicrob Agents Chemother, 2008).

For data set [1], the system named is Trypanosoma brucei brucei. Briefly: Antimicrobial activity against Trypanosoma brucei brucei 427 bloodstream form assessed as reduction in mitochondrial membrane potential at 4 uM after 1 min using rhodamine 123 exclusion test. It is filed as functional. More on the design: scale not given: the % may be the effect or the level left. In outline: (§1)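 Rat-derived bloodstream cells washed in Tes buffer pH 7.5 (10 mM glucose, 1.0% fatty acid-free BSA) at room temperature. Cells at 10^7/ml pretreated with compound for the stated time, then 250 nM Rh123 for 2 min. Diluted 1:10 and flow cytometry (excitation 507, emission 529 nm) on 20,000 cells. % decrease in mean fluorescence versus untreated cells; at least three independent experiments.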

The subject of data set [2] is Trypanosoma brucei brucei. The data set can be described thus: Antimicrobial activity against Trypanosoma brucei brucei 427 bloodstream form assessed as reduction in mitochondrial membrane potential at 4 uM after 10 mins using rhodamine 123 exclusion test relative to control. It is filed as functional. More on the design: scale not given: the % may be the effect or the level left. In outline: as §1

For data set [3], the system named is Trypanosoma brucei brucei. Briefly: Antimicrobial activity against Trypanosoma brucei brucei 427 bloodstream form assessed as inhibition of mitochondrial ATPase activity at 50 uM after 10 mins. It is filed as functional. More on the design: scale not given: the % may be the effect or the level left. In outline:
(§2)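 Bloodstream-form mitochondrial fraction, 100 μg protein, in 20 mM Tris-HCl pH 7.4 with 15 mM KH2PO4, 0.6 M sorbitol, 10 mM MgSO4 and 2.5 mg/ml fatty acid-free BSA. Pre-incubated 10 min on ice with compound (final 10, 50 or 100 μM; oligomycin 50 μM pretreatment where combined), then 0.20 mM ATP for 30 min at 30°C. Perchloric acid quench; remaining ATP by luciferase against a standard curve, blank subtracted. Activity relative to untreated control (100%). Duplicates; three independent experiments.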

For data set [4], the system named is Trypanosoma brucei brucei. Briefly: Antimicrobial activity against Trypanosoma brucei brucei 427 bloodstream form assessed as reduction in mitochondrial membrane potential at 10 uM using rhodamine 123 exclusion test. It counts as functional, organism-based. A digest of the protocol:
as §1

Data set [5] has as its system Trypanosoma brucei brucei. Briefly: Inhibition of respiration in Trypanosoma brucei brucei 427 bloodstream form mitochondria using glycerol-3-phosphate as substrate at 10 uM. It is filed as functional. A digest of the protocol: (§3)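 Bloodstream trypanosomes were taken from infected rat blood and purified on DE52. They were lysed with glass beads, and a mitochondrial fraction was isolated by differential centrifugation at 0–4°C. Mitochondria at 0.8 mg/ml were held in mannitol/HEPES/EGTA/MgSO4 buffer, pH 7.4, without glucose, with 20 mM L-α-glycerol phosphate as substrate. Compound was added after a stable reading (about 2 min), and O2 consumption was recorded by oxygen electrode at 37°C.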

Data set [6] concerns Trypanosoma brucei brucei. The data set can be described thus: Inhibition of respiration in Trypanosoma brucei brucei 427 bloodstream form mitochondria using glycerol-3-phosphate as substrate at 2 mM. It is filed as functional. A digest of the protocol: as §3
The test system of data set [7] is Trypanosoma brucei brucei. The data set can be described thus: Inhibition of respiration in Trypanosoma brucei brucei 427 bloodstream form mitochondria using glycerol-3-phosphate as substrate at 600 uM. It counts as functional. A digest of the protocol: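 Mitochondrial fraction from rat-derived bloodstream cells, prepared by glass-bead lysis and differential centrifugation (12,000 × g pellet) at 0–4°C. Suspended to 0.8 mg/ml in glucose-free mannitol buffer pH 7.4 with 20 mM L-α-glycerol phosphate as substrate. O2 uptake by oxygen electrode at 37°C; compound added after a stable reading (about 2 min) and recording continued several minutes.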

Data set [8] deals with Trypanosoma brucei brucei. Briefly: Antimicrobial activity against Trypanosoma brucei brucei 427 bloodstream form assessed as inhibition of mitochondrial ATPase activity at 100 uM after 10 mins. It is filed as functional. More on the design: scale not given: the % may be the effect or the level left. In outline:
as §2

Data set [9] concerns Trypanosoma brucei brucei. The data set can be described thus: Antimicrobial activity against Trypanosoma brucei brucei 427 bloodstream form assessed as reduction in mitochondrial membrane potential at 1 uM after 1 min using rhodamine 123 exclusion test. It is filed as functional, organism-based. A digest of the protocol:
as §1

Data set [10] is described as follows: Drug uptake in Trypanosoma brucei brucei 427 bloodstream form nucleus at 1 uM after 5 mins by fluorescence microscopy. It counts as ADME. A digest of the protocol:
(§4)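 Cells (about 10^6) incubated with 1.0 μM compound in cBMEM (MEM-based, 10% heat-inactivated FBS) at 37°C, 5% CO2. Aliquots taken at set times, pelleted, and dried films examined by UV fluorescence microscopy. Intrinsic blue fluorescence (excitation 365, emission 465 nm) scored in nucleus and kinetoplast.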

The nature of data set [11]: Drug uptake in Trypanosoma brucei brucei 427 bloodstream form kinetoplast at 1 uM after 5 mins by fluorescence microscopy. It is filed as ADME. In outline: as §4
In data set [12] the test system is Trypanosoma brucei brucei. The data set can be described thus: Antimicrobial activity against Trypanosoma brucei brucei 427 bloodstream form assessed as inhibition of glucose-dependent cellular respiration at 300 uM. It counts as functional, organism-based. A digest of the protocol:
(§5)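 Bloodstream trypanosomes from infected rat blood, DE52-purified, washed once in mannitol-based buffer pH 7.4 (220 mM mannitol, 25 mM HEPES, 2 mM EGTA, 5 mM MgSO4) with 20 mM glucose. O2 uptake of 2.0 × 10^6 cells/ml recorded with an oxygen electrode at 37°C. % inhibition from the rates just before vs after compound addition. Two independent experiments.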

Data set [13] can be described thus: Drug uptake in Trypanosoma brucei brucei 427 bloodstream form mitochondria at 100 uM after 5 mins by fluorescence microscopy. It counts as ADME. A digest of the protocol: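 Living cells (10^6/ml) loaded with 25 nM MitoTracker Red CMXRos for 30 min at 37°C, washed, then given 100 μM compound for 5 min. Immobilised in 1.5% agarose (3.0% mixed 1:1) on a cold slide. Viewed with a DAPI-FITC-Texas Red triple filter; pink overlap taken as mitochondrial colocalisation.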

The test system of data set [14] is Trypanosoma brucei brucei. Briefly: Antimicrobial activity against Trypanosoma brucei brucei 427 bloodstream form assessed as inhibition of mitochondrial ATPase activity pretreated with oligomycin for 10 mins. It is filed as functional. A digest of the protocol: as §2
Data set [15] deals with Trypanosoma brucei brucei. Briefly: Antimicrobial activity against Trypanosoma brucei brucei 427 bloodstream form assessed as inhibition of mitochondrial ATPase activity 10 uM after 10 mins. It is filed as functional. More on the design: scale not given: the % may be the effect or the level left. A digest of the protocol:
as §2

For data set [16], the system named is Trypanosoma brucei brucei. The data set can be described thus: Antimicrobial activity against Trypanosoma brucei brucei 427 bloodstream form assessed as inhibition of glucose-dependent cellular respiration. It is filed as functional, organism-based. In outline:
as §5

The test system of data set [17] is Trypanosoma brucei brucei. Briefly: Antimicrobial activity against Trypanosoma brucei brucei 427 bloodstream form assessed as reduction in mitochondrial membrane potential at 10 uM after 1 min using rhodamine 123 exclusion test. It counts as functional. More on the design: scale not given: the % may be the effect or the level left. In outline: as §1
The test system of data set [18] is Trypanosoma brucei brucei. The data set can be described thus: Antimicrobial activity against Trypanosoma brucei brucei 427 bloodstream form assessed as reduction in mitochondrial membrane potential at 10 uM after 5 mins using rhodamine 123 exclusion test relative to control. More on the design: scale not given: the % may be the effect or the level left. It is filed as functional. A digest of the protocol:
as §1

Data set [19] has as its system Trypanosoma brucei brucei. The data set can be described thus: Antimicrobial activity against Trypanosoma brucei brucei 427 bloodstream form assessed as reduction in mitochondrial membrane potential at 10 uM after 10 mins using rhodamine 123 exclusion test relative to control. More on the design: scale not given: the % may be the effect or the level left. It counts as functional. A digest of the protocol:
as §1

The source made the active and inactive calls. No cut-off for these calls is given here.

With `CC[C@H]1/C=C/C=C/C[C@@H](C)[C@H](O)[C@@](C)(O)C(=O)[C@@H](C)[C@H](O)[C@@H](C)C(=O)[C@@H](C)[C@H](O)[C@@H](C)/C=C/C(=O)O[C@@H]2[C@H](C)[C@H](CC1)O[C@]1(CC[C@H](C)[C@H](C[C@@H](C)O)O1)[C@H]2C` [OLIGOMYCIN], the Activity in data set [1] is 23%; in [2] it was 50%; in [3], 30%.

Regarding `CCCCCC[C@H]1C(=O)O[C@H](C)[C@H](NC(=O)c2cccc(NC=O)c2O)C(=O)O[C@@H](C)[C@@H]1OC(=O)CC(C)C`, in [4], the result was inactive.

With `O=C(NO)c1ccccc1O`, the inhibition result in data set [5] and in data set [6] was “Active” each time.

The IC50 is the point on the concentration scale where inhibition reaches its midpoint. For `N=C(N)c1ccc(-c2ccc(-c3ccc(C(=N)N)cc3)o2)cc1` [FURAMIDINE], the inhibition entry in [7] was “inactive”. The Activity in [8] was 47%; in [3], 47%; in data set [15], 20%; in [17], 57%. For the same compound, the outcome in [9], in [12] and in data set [14] was Active. Moreover, the Drug uptake result in [10], in [11] and in data set [13] was “Active” throughout. Also, in [16], the IC50 worked out at 20 µM.

For the compound `N#CC(C#N)=NNc1cccc(Cl)c1` [CARBONYL CYANIDE M-CHLOROPHENYLHYDRAZONE], the outcome in [3] was inactive. In addition, the Activity in data set [18] came to 51%; in data set [17], 36%.

In the case of `CC(C)[C@@H]1NC(=O)[C@H](C)OC(=O)[C@@H](C(C)C)NC(=O)[C@@H](C(C)C)OC(=O)[C@H](C(C)C)NC(=O)[C@H](C)OC(=O)[C@@H](C(C)C)NC(=O)[C@@H](C(C)C)OC(=O)[C@H](C(C)C)NC(=O)[C@H](C)OC(=O)[C@@H](C(C)C)NC(=O)[C@@H](C(C)C)OC1=O` [VALINOMYCIN], the Activity in data set [19] is 70%.
